Measured values taken from ChEMBL document CHEMBL1255410, “Activity of the investigational fluoroquinolone finafloxacin against ciprofloxacin-sensitive and -resistant Acinetobacter baumannii isolates” (2010).
≈ marks a conversion by molar mass, not a printed value.

Assays:
[1] = test system: Acinetobacter baumannii; experiment: Antimicrobial activity against Acinetobacter baumannii isolate 4 at pH 5.8; format: functional
Outline: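 Agar dilution MIC on Mueller-Hinton agar acidified with HCl before pouring antibiotic plates; agar pH checked after setting. Isolate has characterized gyrA/parC genes. Plates made the same day from fresh medium, and both drugs tested at the same time. Read-out: MIC (μg/ml).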

[2] = test system: Acinetobacter baumannii; experiment: Antimicrobial activity against Acinetobacter baumannii isolate 44 harboring GyrA Ser83-Leu and ParC Glu84-Lys mutation at pH 7.2; format: functional
Outline: (§1)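 Agar dilution MIC on Mueller-Hinton agar. For the acidic condition, HCl was added to bring the agar to pH 5.8 before pouring the antibiotic plates, and the pH was checked after the agar set. The standard condition was pH 7.2. Both drugs' plates were made the same day from fresh medium, and MICs were read at the same time.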

[3] = test system: Acinetobacter baumannii; experiment: Antimicrobial activity against Acinetobacter baumannii isolate 49 harboring GyrA Ser83-Leu and ParC Ser80-Leu mutation at pH 7.2; format: functional; outline: as §1
[4] = test system: Acinetobacter baumannii; experiment: Antimicrobial activity against Acinetobacter baumannii isolate 16 at pH 7.2; format: functional
Outline: (§2)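 MIC by agar dilution on Mueller-Hinton agar under standard conditions (pH 7.2), against isolates with characterized gyrA/parC genes. Agar pH was checked after solidifying. Plates for both drugs were prepared the same day from freshly made media, and MICs were determined simultaneously with the pH 5.8 set.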

[5] = test system: Acinetobacter baumannii; experiment: Antimicrobial activity against Acinetobacter baumannii isolate 14 at pH 7.2; format: functional; outline: as §2
[6] = test system: Acinetobacter baumannii; experiment: Antimicrobial activity against Acinetobacter baumannii isolate 2 at pH 7.2; format: functional; outline: as §2
[7] = test system: Acinetobacter baumannii; experiment: Antimicrobial activity against Acinetobacter baumannii isolate 2 at pH 5.8; format: functional
Outline: (§3)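 MIC by agar dilution on Mueller-Hinton agar acidified to pH 5.8 with HCl before antibiotic-containing plates were poured. Agar pH was rechecked once the agar had solidified. Isolates had characterized gyrA/parC genes. Plates for both drugs were made the same day from fresh media, and MICs were read in parallel with the standard-pH set.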

[8] = test system: Acinetobacter baumannii; experiment: Antimicrobial activity against Acinetobacter baumannii isolate 33 harboring GyrA Ser83-Leu mutation at pH 7.2; format: functional; outline: as §1
[9] = test system: Acinetobacter baumannii; experiment: Antimicrobial activity against Acinetobacter baumannii isolate 27 harboring GyrA Ser83-Leu mutation at pH 7.2; format: functional; outline: as §2
[10] = test system: Acinetobacter baumannii; experiment: Antimicrobial activity against Acinetobacter baumannii isolate 7 at pH 7.2; format: functional
Outline: (§4)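 Agar dilution MIC on Mueller-Hinton agar under standard conditions (pH 7.2). Antibiotic-containing plates were made the same day from freshly prepared medium. Agar pH was checked after solidifying. Both fluoroquinolones were tested simultaneously against A. baumannii isolates with characterized gyrA/parC genes. MICs are in μg/ml.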

[11] = test system: Acinetobacter baumannii; experiment: Antimicrobial activity against Acinetobacter baumannii isolate 10 at pH 5.8; format: functional; outline: as §3
[12] = test system: Acinetobacter baumannii; experiment: Antimicrobial activity against Acinetobacter baumannii isolate 41 harboring GyrA Ser83-Leu mutation at pH 5.8; format: functional; outline: as §1
[13] = test system: Acinetobacter baumannii; experiment: Antimicrobial activity against Acinetobacter baumannii isolate 12 at pH 5.8; format: functional; outline: as §3
[14] = test system: Acinetobacter baumannii; experiment: Antimicrobial activity against Acinetobacter baumannii isolate 52 harboring GyrA Ser83-Leu and ParC Ser80-Leu mutation at pH 7.2; format: functional; outline: as §1
[15] = test system: Acinetobacter baumannii; experiment: Antimicrobial activity against Acinetobacter baumannii isolate 6 at pH 5.8; format: functional
Outline: (§5)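 Agar dilution MIC on Mueller-Hinton agar acidified to pH 5.8 with HCl before the antibiotic-containing plates were poured. Agar pH was checked after solidifying. Plates were made the same day from fresh medium. Both fluoroquinolones were tested simultaneously against A. baumannii isolates with characterized gyrA/parC genes. MICs are in μg/ml.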

[16] = test system: Acinetobacter baumannii; experiment: Antimicrobial activity against Acinetobacter baumannii isolate 33 harboring GyrA Ser83-Leu mutation at pH 5.8; format: functional; outline: as §1
[17] = test system: Acinetobacter baumannii; experiment: Antimicrobial activity against Acinetobacter baumannii isolate 40 harboring GyrA Ser83-Leu mutation at pH 7.2; format: functional; outline: as §1
[18] = test system: Acinetobacter baumannii; experiment: Antimicrobial activity against Acinetobacter baumannii isolate 1 at pH 5.8; format: functional; outline: as §3
[19] = test system: Acinetobacter baumannii; experiment: Antimicrobial activity against Acinetobacter baumannii isolate 62 harboring GyrA Ser83-Leu and ParC Ser80-Leu mutation at pH 5.8; format: functional; outline: as §5
[20] = test system: Acinetobacter baumannii; experiment: Antimicrobial activity against Acinetobacter baumannii isolate 61 harboring GyrA Ser83-Leu and ParC Ser80-Leu mutation at pH 5.8; format: functional; outline: as §5
[21] = test system: Acinetobacter baumannii; experiment: Antimicrobial activity against Acinetobacter baumannii isolate 16 at pH 5.8; format: functional; outline: as §3
[22] = test system: Acinetobacter baumannii; experiment: Antimicrobial activity against Acinetobacter baumannii isolate 60 harboring GyrA Ser83-Leu and ParC Ser80-Leu mutation at pH 7.2; format: functional; outline: as §4
[23] = test system: Acinetobacter baumannii; experiment: Antimicrobial activity against Acinetobacter baumannii isolate 34 harboring GyrA Ser83-Leu mutation at pH 5.8; format: functional; outline: as §1
[24] = test system: Acinetobacter baumannii; experiment: Antimicrobial activity against Acinetobacter baumannii isolate 55 harboring GyrA Ser83-Leu and ParC Ser80-Leu mutation at pH 5.8; format: functional; outline: as §1
[25] = test system: Acinetobacter baumannii; experiment: Antimicrobial activity against Acinetobacter baumannii isolate 18 at pH 5.8; format: functional; outline: as §3
[26] = test system: Acinetobacter baumannii; experiment: Antimicrobial activity against Acinetobacter baumannii isolate 31 harboring GyrA Ser83-Leu mutation at pH 7.2; format: functional; outline: as §2
[27] = test system: Acinetobacter baumannii; experiment: Antimicrobial activity against Acinetobacter baumannii isolate 36 harboring GyrA Ser83-Leu mutation at pH 5.8; format: functional; outline: as §1
[28] = test system: Acinetobacter baumannii; experiment: Antimicrobial activity against Acinetobacter baumannii isolate 25 harboring GyrA Ser83-Leu mutation at pH 5.8; format: functional; outline: as §3
[29] = test system: Acinetobacter baumannii; experiment: Antimicrobial activity against Acinetobacter baumannii isolate 31 harboring GyrA Ser83-Leu mutation at pH 5.8; format: functional; outline: as §3
[30] = test system: Acinetobacter baumannii; experiment: Antimicrobial activity against Acinetobacter baumannii isolate 12 at pH 7.2; format: functional; outline: as §2
[31] = test system: Acinetobacter baumannii; experiment: Antimicrobial activity against Acinetobacter baumannii isolate 11 at pH 7.2; format: functional; outline: as §2
[32] = test system: Acinetobacter baumannii; experiment: Antimicrobial activity against Acinetobacter baumannii isolate 63 harboring GyrA Ser83-Leu and ParC Glu84-Lys mutation at pH 5.8; format: functional; outline: as §5
[33] = test system: Acinetobacter baumannii; experiment: Antimicrobial activity against Acinetobacter baumannii isolate 60 harboring GyrA Ser83-Leu and ParC Ser80-Leu mutation at pH 5.8
[34] = test system: Acinetobacter baumannii; experiment: Antimicrobial activity against Acinetobacter baumannii isolate 21 harboring GyrA Ser83-Leu mutation at pH 5.8; format: functional; outline: as §3
[35] = test system: Acinetobacter baumannii; experiment: Antimicrobial activity against Acinetobacter baumannii isolate 13 at pH 7.2; format: functional; outline: as §2
[36] = test system: Acinetobacter baumannii; experiment: Antimicrobial activity against Acinetobacter baumannii isolate 45 harboring GyrA Ser83-Leu and ParC Ser80-Leu mutation at pH 5.8; format: functional; outline: as §1
[37] = test system: Acinetobacter baumannii; experiment: Antimicrobial activity against Acinetobacter baumannii isolate 35 harboring GyrA Ser83-Leu mutation at pH 7.2; format: functional; outline: as §1
[38] = test system: Acinetobacter baumannii; experiment: Antimicrobial activity against Acinetobacter baumannii isolate 65 harboring GyrA Ser83-Leu and ParC Ser80-Leu mutation at pH 7.2; format: functional; outline: as §4
[39] = test system: Acinetobacter baumannii; experiment: Antimicrobial activity against Acinetobacter baumannii isolate 4 at pH 7.2; format: functional; outline: as §1
[40] = test system: Acinetobacter baumannii; experiment: Antimicrobial activity against Acinetobacter baumannii isolate 35 harboring GyrA Ser83-Leu mutation at pH 5.8; format: functional; outline: as §1
[41] = test system: Acinetobacter baumannii; experiment: Antimicrobial activity against Acinetobacter baumannii isolate 9 at pH 5.8; format: functional; outline: as §5
[42] = test system: Acinetobacter baumannii; experiment: Antimicrobial activity against Acinetobacter baumannii isolate 58 harboring GyrA Ser83-Leu and ParC Ser80-Leu mutation at pH 5.8; format: functional; outline: as §5

## O=C(O)c1cn(C2CC2)c2cc(N3CCNCC3)c(F)cc2c1=O [CIPROFLOXACIN]
[1]
  MIC: 1 µg/mL (≈ 3.02 µM)
[2]
  MIC: 32 µg/mL (≈ 96.6 µM)
[3]
  MIC: 128 µg/mL (≈ 386 µM)
[4]
  MIC: 1 µg/mL (≈ 3.02 µM)
[5]
  MIC: 0.5 µg/mL (≈ 1.51 µM)
[6]
  MIC: 0.06 µg/mL (≈ 0.181 µM)
[7]
  MIC: 2 µg/mL (≈ 6.04 µM)
[8]
  MIC: 8 µg/mL (≈ 24.1 µM)
[9]
  MIC: 4 µg/mL (≈ 12.1 µM)
[10]
  MIC: 0.12 µg/mL (≈ 0.362 µM)
[11]
  MIC: 2 µg/mL (≈ 6.04 µM)
[12]
  MIC: > 128 µg/mL
[13]
  MIC: 2 µg/mL (≈ 6.04 µM)
[14]
  MIC: 128 µg/mL (≈ 386 µM)
[15]
  MIC: 2 µg/mL (≈ 6.04 µM)
[16]
  MIC: 128 µg/mL (≈ 386 µM)
[17]
  MIC: 16 µg/mL (≈ 48.3 µM)
[18]
  MIC: 2 µg/mL (≈ 6.04 µM)
[19]
  MIC: > 128 µg/mL
[20]
  MIC: > 128 µg/mL
[21]
  MIC: 4 µg/mL (≈ 12.1 µM)
[22]
  MIC: 128 µg/mL (≈ 386 µM)
[23]
  MIC: 128 µg/mL (≈ 386 µM)
[24]
  MIC: > 128 µg/mL
[25]
  MIC: 8 µg/mL (≈ 24.1 µM)
[26]
  MIC: 8 µg/mL (≈ 24.1 µM)
[27]
  MIC: 128 µg/mL (≈ 386 µM)
[28]
  MIC: 32 µg/mL (≈ 96.6 µM)
[29]
  MIC: 32 µg/mL (≈ 96.6 µM)
[30]
  MIC: 0.5 µg/mL (≈ 1.51 µM)
[31]
  MIC: 0.25 µg/mL (≈ 0.754 µM)
[32]
  MIC: > 128 µg/mL
[33]
  MIC: > 128 µg/mL
[34]
  MIC: 32 µg/mL (≈ 96.6 µM)
[35]
  MIC: 0.5 µg/mL (≈ 1.51 µM)
[36]
  MIC: > 128 µg/mL
[37]
  MIC: 8 µg/mL (≈ 24.1 µM)
[38]
  MIC: > 128 µg/mL
[39]
  MIC: 0.12 µg/mL (≈ 0.362 µM)
[40]
  MIC: 128 µg/mL (≈ 386 µM)
[41]
  MIC: 2 µg/mL (≈ 6.04 µM)
[42]
  MIC: > 128 µg/mL
